# In ChEMBL document CHEMBL2157861, “Discovery of 4-morpholino-pyrimidin-6-one and 4-morpholino-pyrimidin-2-one-containing Phosphoinositide 3-kinase (PI3K) p110β isoform inhibitors through structure-based fragment optimisation” (Bioorg Med Chem Lett, 2012):
# Key:
# [1] = molecular target: Phosphatidylinositol 4,5-bisphosphate 3-kinase catalytic subunit beta isoform (Homo sapiens, UniProt P42338); experiment: Inhibition of human recombinant His6-tagged PI3K p110beta expressed in baculovirus using DiC8-PI(4,5)P2 as substrate after 20 mins by AlphaScreen assay
# Method in brief: (§1)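 Values are the mean of at least two experiments. Experimental error was within 20% of the value.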
# [2] = Lipophilicity, log D of the compound by HPLC analysis at pH 7.4; format: physicochemical; conditions: buffer
# Method in brief: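 LogD was determined experimentally at pH 7.4 by an HPLC method.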
# [3] = molecular target: Phosphatidylinositol 4,5-bisphosphate 3-kinase catalytic subunit alpha isoform (Homo sapiens, UniProt P42336); experiment: Inhibition of human recombinant His6-tagged PI3K p110alpha expressed in baculovirus using DiC8-PI(4,5)P2 as substrate after 20 mins by AlphaScreen assay; method in brief: as §1
# [4] = molecular target: T1, Phosphatidylinositol 4,5-bisphosphate 3-kinase catalytic subunit delta isoform (Homo sapiens, UniProt O00329); experiment: Inhibition of PI3K p110delta
# T1 sequence (O00329 whole entry): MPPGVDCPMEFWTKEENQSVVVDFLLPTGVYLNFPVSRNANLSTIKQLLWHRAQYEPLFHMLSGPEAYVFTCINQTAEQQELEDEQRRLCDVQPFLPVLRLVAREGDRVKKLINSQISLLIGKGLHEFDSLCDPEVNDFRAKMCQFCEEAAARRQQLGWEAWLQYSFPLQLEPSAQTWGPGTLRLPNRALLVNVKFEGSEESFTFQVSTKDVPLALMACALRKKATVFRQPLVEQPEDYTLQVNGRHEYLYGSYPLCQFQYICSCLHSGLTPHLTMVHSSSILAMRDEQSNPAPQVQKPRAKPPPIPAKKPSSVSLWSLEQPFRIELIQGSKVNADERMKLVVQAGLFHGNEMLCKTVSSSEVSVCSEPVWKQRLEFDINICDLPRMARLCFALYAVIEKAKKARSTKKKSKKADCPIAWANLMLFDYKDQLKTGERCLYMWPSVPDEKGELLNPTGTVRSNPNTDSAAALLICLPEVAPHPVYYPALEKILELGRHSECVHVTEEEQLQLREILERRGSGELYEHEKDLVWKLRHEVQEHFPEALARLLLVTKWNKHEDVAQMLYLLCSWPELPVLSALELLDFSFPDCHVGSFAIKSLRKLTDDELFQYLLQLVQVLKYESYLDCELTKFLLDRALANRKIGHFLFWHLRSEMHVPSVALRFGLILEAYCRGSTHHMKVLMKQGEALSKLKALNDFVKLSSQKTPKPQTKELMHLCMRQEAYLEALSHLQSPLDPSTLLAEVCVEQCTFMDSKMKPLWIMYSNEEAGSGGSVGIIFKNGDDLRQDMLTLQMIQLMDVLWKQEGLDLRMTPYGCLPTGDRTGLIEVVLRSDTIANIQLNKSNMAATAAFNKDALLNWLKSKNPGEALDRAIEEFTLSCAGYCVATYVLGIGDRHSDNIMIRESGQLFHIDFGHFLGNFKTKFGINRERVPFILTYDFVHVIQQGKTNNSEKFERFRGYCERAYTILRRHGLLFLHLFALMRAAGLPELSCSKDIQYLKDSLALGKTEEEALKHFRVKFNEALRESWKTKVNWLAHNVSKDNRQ
# [5] = Solubility of the compound in DMSO/HBSS at pH 7.4; format: physicochemical
# Method in brief: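 Solubility was measured from DMSO into HBSS at pH 7.4.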
# [6] = molecular target: Phosphatidylinositol 4,5-bisphosphate 3-kinase catalytic subunit gamma isoform (Homo sapiens, UniProt P48736); experiment: Inhibition of PI3K p110gamma
# Liver microsomes = experiment: Drug metabolism in human liver microsomes assessed as reactive glutathione adduct formation ratio after 30 mins relative to clozapine; format: ADME, Microsome; conditions: 0.5 h
# Method in brief: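 Human liver microsomes at 1 mg/mL were incubated for 30 min in the presence of glutathione. The read-out was the ratio of reactive metabolite formation.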
# [7] = Half life in human liver microsomes after 30 mins; format: ADME, Microsome
# Method in brief: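 Half-life was measured after a 30 min incubation with human liver microsomes at 0.5 mg/mL.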
# Chain of Phosphatidylinositol 4,5-bisphosphate 3-kinase catalytic subunit alpha isoform (P42336 whole entry, canonical isoform): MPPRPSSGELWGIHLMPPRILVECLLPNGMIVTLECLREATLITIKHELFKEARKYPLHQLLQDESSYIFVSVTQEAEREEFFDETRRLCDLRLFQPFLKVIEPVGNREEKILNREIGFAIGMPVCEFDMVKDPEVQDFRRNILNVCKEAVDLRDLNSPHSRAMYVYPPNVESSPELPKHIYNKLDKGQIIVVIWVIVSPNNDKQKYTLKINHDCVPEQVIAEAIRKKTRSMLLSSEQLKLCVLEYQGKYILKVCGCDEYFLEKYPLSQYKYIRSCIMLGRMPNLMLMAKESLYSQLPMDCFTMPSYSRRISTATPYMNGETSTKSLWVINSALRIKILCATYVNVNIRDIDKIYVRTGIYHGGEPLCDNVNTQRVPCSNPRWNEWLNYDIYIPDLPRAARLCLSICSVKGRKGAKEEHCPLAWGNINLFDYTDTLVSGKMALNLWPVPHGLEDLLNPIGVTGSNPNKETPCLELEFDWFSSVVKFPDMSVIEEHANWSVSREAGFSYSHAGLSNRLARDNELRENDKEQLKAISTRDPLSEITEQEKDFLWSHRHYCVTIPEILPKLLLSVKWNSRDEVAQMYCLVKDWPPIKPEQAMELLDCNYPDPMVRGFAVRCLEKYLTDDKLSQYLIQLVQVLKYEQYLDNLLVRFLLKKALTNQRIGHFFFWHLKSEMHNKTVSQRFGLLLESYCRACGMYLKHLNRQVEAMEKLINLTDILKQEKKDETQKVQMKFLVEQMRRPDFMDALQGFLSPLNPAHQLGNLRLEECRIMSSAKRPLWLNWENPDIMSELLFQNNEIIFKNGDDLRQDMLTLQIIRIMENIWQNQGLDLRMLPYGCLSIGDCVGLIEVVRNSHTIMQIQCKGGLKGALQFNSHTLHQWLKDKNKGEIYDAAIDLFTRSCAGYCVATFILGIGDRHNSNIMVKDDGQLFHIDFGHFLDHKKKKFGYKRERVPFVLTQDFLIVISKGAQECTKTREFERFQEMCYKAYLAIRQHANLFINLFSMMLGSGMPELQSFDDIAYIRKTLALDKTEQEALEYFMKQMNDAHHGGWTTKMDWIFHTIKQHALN
# Chain of Phosphatidylinositol 4,5-bisphosphate 3-kinase catalytic subunit beta isoform (P42338 whole entry, canonical isoform): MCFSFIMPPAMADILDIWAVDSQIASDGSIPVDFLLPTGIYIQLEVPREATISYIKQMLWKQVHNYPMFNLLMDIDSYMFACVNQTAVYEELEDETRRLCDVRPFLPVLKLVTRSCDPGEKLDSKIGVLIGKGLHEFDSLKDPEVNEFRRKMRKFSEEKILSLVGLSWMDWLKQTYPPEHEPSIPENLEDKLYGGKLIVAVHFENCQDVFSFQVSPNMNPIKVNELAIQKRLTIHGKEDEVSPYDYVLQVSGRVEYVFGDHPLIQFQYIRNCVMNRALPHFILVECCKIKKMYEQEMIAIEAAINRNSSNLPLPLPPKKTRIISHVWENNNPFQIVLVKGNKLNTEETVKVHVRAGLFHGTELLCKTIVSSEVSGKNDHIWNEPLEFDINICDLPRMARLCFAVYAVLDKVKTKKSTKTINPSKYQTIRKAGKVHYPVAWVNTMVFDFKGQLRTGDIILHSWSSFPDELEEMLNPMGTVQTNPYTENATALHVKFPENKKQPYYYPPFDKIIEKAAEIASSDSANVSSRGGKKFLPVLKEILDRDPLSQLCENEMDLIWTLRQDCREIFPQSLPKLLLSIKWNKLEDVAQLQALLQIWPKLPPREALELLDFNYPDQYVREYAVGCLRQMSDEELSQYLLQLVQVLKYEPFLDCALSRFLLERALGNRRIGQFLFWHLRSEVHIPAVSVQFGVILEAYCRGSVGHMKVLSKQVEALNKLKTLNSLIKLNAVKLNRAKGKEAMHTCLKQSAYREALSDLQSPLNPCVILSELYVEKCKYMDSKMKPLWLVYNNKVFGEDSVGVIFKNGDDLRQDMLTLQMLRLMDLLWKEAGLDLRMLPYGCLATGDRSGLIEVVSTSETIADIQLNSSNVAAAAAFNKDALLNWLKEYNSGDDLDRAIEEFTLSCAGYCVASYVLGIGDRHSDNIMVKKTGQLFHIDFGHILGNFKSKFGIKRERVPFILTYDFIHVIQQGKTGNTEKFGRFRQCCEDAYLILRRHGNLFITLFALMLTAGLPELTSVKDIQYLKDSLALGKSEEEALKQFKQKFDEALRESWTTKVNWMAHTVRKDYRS
# Chain of Phosphatidylinositol 4,5-bisphosphate 3-kinase catalytic subunit gamma isoform (P48736 whole entry, canonical isoform): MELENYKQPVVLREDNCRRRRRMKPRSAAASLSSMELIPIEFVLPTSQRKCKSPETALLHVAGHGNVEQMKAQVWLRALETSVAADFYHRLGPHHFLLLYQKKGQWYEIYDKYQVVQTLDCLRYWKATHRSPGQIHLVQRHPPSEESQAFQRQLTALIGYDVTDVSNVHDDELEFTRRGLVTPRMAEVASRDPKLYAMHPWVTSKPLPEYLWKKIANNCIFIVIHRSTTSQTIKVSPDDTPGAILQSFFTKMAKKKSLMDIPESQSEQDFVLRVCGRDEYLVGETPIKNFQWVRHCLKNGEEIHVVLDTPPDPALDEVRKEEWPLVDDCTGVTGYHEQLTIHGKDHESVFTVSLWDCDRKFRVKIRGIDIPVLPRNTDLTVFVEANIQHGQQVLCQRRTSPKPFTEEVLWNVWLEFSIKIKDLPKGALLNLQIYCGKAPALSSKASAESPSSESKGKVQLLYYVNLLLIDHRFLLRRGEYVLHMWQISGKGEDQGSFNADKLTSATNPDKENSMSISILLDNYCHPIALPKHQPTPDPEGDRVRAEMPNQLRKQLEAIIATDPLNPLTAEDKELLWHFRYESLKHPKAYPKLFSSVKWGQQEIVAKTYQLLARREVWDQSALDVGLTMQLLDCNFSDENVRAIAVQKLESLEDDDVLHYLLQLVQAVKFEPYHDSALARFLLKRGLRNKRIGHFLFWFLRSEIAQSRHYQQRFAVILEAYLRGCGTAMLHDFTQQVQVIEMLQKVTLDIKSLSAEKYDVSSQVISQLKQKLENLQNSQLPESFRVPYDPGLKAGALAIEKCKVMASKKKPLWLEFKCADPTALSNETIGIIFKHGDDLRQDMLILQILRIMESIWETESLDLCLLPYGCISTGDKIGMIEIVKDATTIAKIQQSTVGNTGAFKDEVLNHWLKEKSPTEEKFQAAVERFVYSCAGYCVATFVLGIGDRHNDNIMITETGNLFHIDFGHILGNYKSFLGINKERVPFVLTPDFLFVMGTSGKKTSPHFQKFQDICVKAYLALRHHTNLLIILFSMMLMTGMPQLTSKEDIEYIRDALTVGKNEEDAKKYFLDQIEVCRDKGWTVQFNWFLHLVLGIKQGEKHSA
Compound,IC50 [1] [µM],IC50 [3] [µM],other results
Cc1cc(N2CCOCC2)nc(NCc2ccccc2)n1,130,,
Cc1cc(C(C)Nc2ccccc2)c2nc(N3CCOCC3)cc(=O)n2c1 (stereo not given),,5.7,logD [2]: 3.6
O=c1cc(N2CCOCC2)nc(NCc2ccccc2)[nH]1,1.9,12.2,logD [2]: 1.2
O=c1nc(N2CCOCC2)cc(NCc2ccccc2)[nH]1,29,> 83.3,logD [2]: 0.5
O=c1cc(NCc2ccccc2)nc(N2CCOCC2)[nH]1,63,283,logD [2]: 1.1
O=c1cc(NCc2ccccc2)[nH]c(N2CCOCC2)c1,34,142,logD [2]: 1.8
NC(=O)c1cc(N2CCOCC2)nc(NCc2ccccc2)n1,2.5,,
CNC(=O)c1cc(N2CCOCC2)nc(NCc2ccccc2)n1,23,,
CN(C)C(=O)c1cc(N2CCOCC2)nc(NCc2ccccc2)n1,25,,
Nc1nc(NCc2ccccc2)cc(N2CCOCC2)n1,110,> 83.3,
N#Cc1nc(NCc2ccccc2)cc(N2CCOCC2)n1,1.6,41.4,
NCc1nc(NCc2ccccc2)cc(N2CCOCC2)n1,87,> 83.3,
c1ccc(CNc2cc(N3CCOCC3)ncn2)cc1,36,> 83.3,
COC(=O)c1cc(NCc2ccccc2)nc(N2CCOCC2)c1,32,240,
OCc1cc(NCc2ccccc2)nc(N2CCOCC2)c1,43,119,
O=c1cc(N2CCOCC2)nc(NCc2cccc3ccccc23)[nH]1,0.093,4.3,logD [2]: 2.4; IC50 [4]: 0.14 µM; solubility [5]: 4.5 µM; IC50 [6]: 18.5 µM; Ratio (Liver microsomes): 0.21; half-life [7]: 41 min
O=c1cc(N2CCOCC2)nc(NCc2cccc(Cl)c2Cl)[nH]1,0.084,3,
O=c1cc(N2CCOCC2)nc(NCc2cccc(Cl)c2)[nH]1,0.47,7.9,
O=c1cc(N2CCOCC2)nc(NCc2ccccc2Cl)[nH]1,0.57,4.88,
O=c1cc(N2CCOCC2)nc(NCc2cc(Cl)ccc2Cl)[nH]1,1.4,4.52,
O=c1cc(N2CCOCC2)nc(NCc2c(Cl)cccc2Cl)[nH]1,1.5,3.38,
O=c1nc(N2CCOCC2)cc(NCc2cccc3ccccc23)[nH]1,2.6,> 83.3,logD [2]: 1.5; solubility [5]: > 100 µM; Ratio (Liver microsomes): 0; half-life [7]: > 115 min
O=c1nc(N2CCOCC2)cc(NCc2cccc(Cl)c2Cl)[nH]1,1.5,100,
C[C@H](Nc1cc(N2CCOCC2)nc(=O)[nH]1)c1cccc2ccccc12,10,52.8,
C[C@@H](Nc1cc(N2CCOCC2)nc(=O)[nH]1)c1cccc2ccccc12,36,146,
